Reference: ChEMBL document CHEMBL1144135, “Synthesis of 11,12-epoxydrim-8,12-en-11-ol, 11,12-diacetoxydrimane, and warburganal from (-)-sclareol” (J Nat Prod, 1999)
≈ marks a conversion by molar mass, not a printed value.

How the values were obtained:
Format in all cases: functional, cell-based
A549 = assay: Antitumor activity against human A549 cells
In short: (§1)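 Cells from four lines (P-388, A-549, HT-29, MEL-28) were tested in parallel with reference standards. Activity was read out as IC50 in […], using a previously published antitumor assay protocol.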

HT-29 = assay: Antitumor activity against human HT-29 cells; in short: as §1
[1] = Antitumor activity against human SK MEL28 cells; conditions: SK-MEL-28; in short: as §1
P388 = assay: Antitumor activity against mouse P388 cells; in short: as §1

In the case of `CC1(C)CCC[C@]2(C)[C@@H]3C(=CO[C@@H]3O)CC[C@@H]12`, the IC50 (A549) is reported as 0.5 µg/mL (≈ 2.12 µM), the IC50 (HT-29) is reported as 1 µg/mL (≈ 4.23 µM) and the IC50 [1] is reported as 1 µg/mL (≈ 4.23 µM). It also gave an IC50 (P388) of 0.5 µg/mL (≈ 2.12 µM).

In the case of `COc1cccc2c1C(=O)c1c(O)c3c(c(O)c1C2=O)C[C@@](O)(C(=O)CO)C[C@@H]3O[C@H]1C[C@H](N)[C@H](O)[C@H](C)O1.Cl` [DOXORUBICIN HYDROCHLORIDE], the IC50 (A549) is reported as 0.025 µg/mL, the IC50 (HT-29) is reported as 0.5 µg/mL and the IC50 [1] is reported as 0.5 µg/mL. For the same molecule, the IC50 (P388) was 0.1 µg/mL.

In the case of `O=c1[nH]cc(F)c(=O)[nH]1` [FLUOROURACIL], the IC50 (A549) is reported as 0.1 µg/mL (≈ 0.769 µM), the IC50 (HT-29) is reported as 0.1 µg/mL (≈ 0.769 µM) and the IC50 [1] is reported as 0.1 µg/mL (≈ 0.769 µM). It also gave an IC50 (P388) of 0.02 µg/mL (≈ 0.154 µM).

`CN(Cc1cnc2nc(N)nc(N)c2n1)c1ccc(C(=O)N[C@@H](CCC(=O)O)C(=O)O)cc1` [METHOTREXATE] gave an IC50 (A549) of 0.005 µg/mL (≈ 0.011 µM), an IC50 (HT-29) of 0.01 µg/mL (≈ 0.022 µM) and an IC50 [1] of 0.01 µg/mL (≈ 0.022 µM). It also gave an IC50 (P388) of 0.002 µg/mL (≈ 0.0044 µM).

Work on `CC1(C)CCC[C@]2(C)[C@@H](C=O)C(C=O)=CC[C@@H]12` [POLYGODIAL] yielded an IC50 (A549) of 2.5 µg/mL (≈ 10.7 µM), an IC50 (HT-29) of 2.5 µg/mL (≈ 10.7 µM) and an IC50 [1] of 2.5 µg/mL (≈ 10.7 µM). For the same molecule, the IC50 (P388) was 1.2 µg/mL (≈ 5.12 µM).
